# Results as given in ChEMBL document CHEMBL4622986, “Synthesis and Anti-HCV Activity of Sugar-Modified Guanosine Analogues: Discovery of AL-611 as an HCV NS5B Polymerase Inhibitor for the Treatment of Chronic Hepatitis C” (J Med Chem, 2020).
# pEC50, pIC50: −log10 of the molar value. Active and inactive are the calls of the source. The rule behind the calls is not given here.
# Experiments:
# Hepatitis C virus = assay: Antiviral activity against HCV con1 subgenomic replicon infected in human HuH7 cells assessed as reduction in viral RNA level by qRT-PCR analysis; assay type: functional, organism-based, Hepacivirus hominis; settings: isolate Con1, Huh-7
# Summary of the method: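 Huh-7 cells carrying a subgenomic Con1 HCV replicon (neomycin phosphotransferase, kept under 0.25 mg/ml G418) were exposed to serially diluted compound in DMEM with 2% FBS and 0.5% DMSO, without G418, at 37 °C. Total RNA was extracted and HCV RNA copies were measured by multiplex QRT-PCR (Taqman). EC50 was obtained by 4-parameter curve fit.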
# [1] = Cytotoxicity against human HuH7 cells infected with HCV con1 subgenomic replicon assessed as reduction in cell viability measured after 3 days by CellTiter-blue cell viability assay; assay type: cell-based, Huh-7
# Summary of the method: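 Run in the replicon-bearing Huh-7 cells under the same settings as the antiviral read (DMEM, 2% FBS, 0.5% DMSO, no G418, 37 °C). After 3 days of treatment, viability was read with CellTiter-Blue and CC50 was derived by curve fitting.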
# [2] = Selectivity index, ratio of CC50 for human HuH7 cells infected with HCV con1 subgenomic replicon to EC50 for HCV con1 subgenomic replicon; assay type: toxicity; settings: read-out: Ratio CC50/EC50
# Summary of the method: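 Ratio of CC50 (CellTiter-Blue viability after 3 days) to EC50 (HCV RNA by QRT-PCR). Both were measured in Huh-7 Con1 subgenomic replicon cells in DMEM with 2% FBS and 0.5% DMSO at 37 °C.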
# [3] = Cytotoxicity against human HuH7 cells incubated for 8 days by cellTiter-Glo assay; assay type: cell-based, Huh-7
# Summary of the method: (§1)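 Cells (1×10^5/well) on collagen I-coated wells, first kept 8 days in recommended medium without drug, then exposed to compound for 8 days with refeeding every other day. Viability read by CellTiter-Glo luminescence; CC50 derived by curve fitting.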
# [4] = Cytotoxicity against human HepG2 cells incubated for 8 days by cellTiter-Glo assay; assay type: cell-based; summary of the method: as §1
# [5] = Cytotoxicity against human A549 cells incubated for 8 days by cellTiter-Glo assay; assay type: cell-based; summary of the method: as §1
# [6] = Cytotoxicity against human HeLa cells incubated for 8 days by cellTiter-Glo assay; assay type: cell-based; summary of the method: as §1
# [7] = Cytotoxicity against human U937 cells incubated for 8 days by cellTiter-Glo assay; assay type: cell-based, U-937; summary of the method: as §1
# [8] = Cytotoxicity against human MT4 cells incubated for 8 days by cellTiter-Glo assay; assay type: cell-based; summary of the method: as §1
# [9] = molecular target: RNA-directed RNA polymerase (Hepacivirus hominis, UniProt O39930); assay: Inhibition of HCV NS5B RNA-dependent RNA polymerase activity assessed as reduction in radiolabeled ribonucleotide monophosphates incorporation into RNA using cIRES template measured after 2 hrs by microscintillation counting method
# RNA-directed RNA polymerase, sequence (O39930 whole entry): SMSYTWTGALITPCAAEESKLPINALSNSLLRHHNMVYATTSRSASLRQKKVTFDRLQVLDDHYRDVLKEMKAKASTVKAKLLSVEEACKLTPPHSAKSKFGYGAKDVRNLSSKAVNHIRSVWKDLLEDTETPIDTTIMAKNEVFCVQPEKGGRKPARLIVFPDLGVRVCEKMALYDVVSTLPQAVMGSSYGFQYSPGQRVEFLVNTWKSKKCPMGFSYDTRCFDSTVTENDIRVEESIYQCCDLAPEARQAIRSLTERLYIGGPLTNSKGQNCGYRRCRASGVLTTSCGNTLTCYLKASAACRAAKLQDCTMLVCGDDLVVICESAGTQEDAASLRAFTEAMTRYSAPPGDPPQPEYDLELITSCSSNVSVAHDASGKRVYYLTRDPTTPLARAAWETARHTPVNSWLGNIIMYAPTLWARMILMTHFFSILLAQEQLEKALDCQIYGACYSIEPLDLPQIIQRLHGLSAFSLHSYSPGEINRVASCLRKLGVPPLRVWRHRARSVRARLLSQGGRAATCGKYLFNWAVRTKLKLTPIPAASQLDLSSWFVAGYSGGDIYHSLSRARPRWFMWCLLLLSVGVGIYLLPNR
# Summary of the method: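 Reactions contained 100 nM NS5B, 50 nM cIRES RNA template, 1 μM tritiated CTP, 1 μM ATP, 1 μM GTP and 0.5 μM UTP in 40 mM Tris-HCl pH 8.0, 20 mM NaCl, 3 mM DTT and 4 mM MgCl2, with serially diluted inhibitor. Incubation was 2 h at 30 °C, then TCA precipitation and scintillation counting of acid-insoluble RNA. Values are the mean of n ≥ 2 determinations.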
# [10] = molecular target: RNA-directed RNA polymerase (Hepacivirus hominis) (UniProt O39930); assay: Inhibition of HCV NS5B RNA-dependent RNA polymerase 10-mer elongation complex assessed as chain termination of RNA synthesis by measuring reduction in 11-mer RNA product formation at 100 uM incubated for 1 min by polyacrylamide gel based method
# RNA-directed RNA polymerase (Hepacivirus hominis), sequence (O39930 1-591): as the sequence (O39930 whole entry) above
# Summary of the method: (§2)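 The NS5B elongation complex was built from 6.5 μM NS5B, 20 μM pGG, 20 μM 20-nt RNA template, 25 μM ATP and 12.5 μM GTP (pH 7.0 buffer, 2 h, 30 °C), giving a 9-mer. It was extended to a 10-mer with 33P-CTP for 30 s, then pelleted, washed and resuspended. The complex was elongated with 100 μM of each NTP in 40 mM Tris pH 7.4, 150 mM NaCl, 2 mM MgCl2 and 5 mM DTT for 1 min at 30 °C. Products were resolved on 22.5% urea PAGE and quantified by phosphorimager.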
# [11] = molecular target: RNA-directed RNA polymerase (Hepacivirus hominis) (UniProt O39930); assay: Inhibition of HCV NS5B RNA-dependent RNA polymerase 10-mer elongation complex assessed as chain termination of RNA synthesis by measuring reduction in 20-mer RNA product formation at 100 uM incubated for 1 min in presence of UTP and ATP by polyacrylamide gel based method; summary of the method: as §2
# DNA polymerase alpha = molecular target: T1, DNA polymerase alpha (Homo sapiens, UniProt P09884); assay: Inhibition of human DNA polymerase alpha at 100 uM using calf DNA as substrate by microbeta scintillation counting method relative to control; settings: human DNA polymerase alpha enzyme, probe calf DNA
# T1 sequence (P09884 whole entry): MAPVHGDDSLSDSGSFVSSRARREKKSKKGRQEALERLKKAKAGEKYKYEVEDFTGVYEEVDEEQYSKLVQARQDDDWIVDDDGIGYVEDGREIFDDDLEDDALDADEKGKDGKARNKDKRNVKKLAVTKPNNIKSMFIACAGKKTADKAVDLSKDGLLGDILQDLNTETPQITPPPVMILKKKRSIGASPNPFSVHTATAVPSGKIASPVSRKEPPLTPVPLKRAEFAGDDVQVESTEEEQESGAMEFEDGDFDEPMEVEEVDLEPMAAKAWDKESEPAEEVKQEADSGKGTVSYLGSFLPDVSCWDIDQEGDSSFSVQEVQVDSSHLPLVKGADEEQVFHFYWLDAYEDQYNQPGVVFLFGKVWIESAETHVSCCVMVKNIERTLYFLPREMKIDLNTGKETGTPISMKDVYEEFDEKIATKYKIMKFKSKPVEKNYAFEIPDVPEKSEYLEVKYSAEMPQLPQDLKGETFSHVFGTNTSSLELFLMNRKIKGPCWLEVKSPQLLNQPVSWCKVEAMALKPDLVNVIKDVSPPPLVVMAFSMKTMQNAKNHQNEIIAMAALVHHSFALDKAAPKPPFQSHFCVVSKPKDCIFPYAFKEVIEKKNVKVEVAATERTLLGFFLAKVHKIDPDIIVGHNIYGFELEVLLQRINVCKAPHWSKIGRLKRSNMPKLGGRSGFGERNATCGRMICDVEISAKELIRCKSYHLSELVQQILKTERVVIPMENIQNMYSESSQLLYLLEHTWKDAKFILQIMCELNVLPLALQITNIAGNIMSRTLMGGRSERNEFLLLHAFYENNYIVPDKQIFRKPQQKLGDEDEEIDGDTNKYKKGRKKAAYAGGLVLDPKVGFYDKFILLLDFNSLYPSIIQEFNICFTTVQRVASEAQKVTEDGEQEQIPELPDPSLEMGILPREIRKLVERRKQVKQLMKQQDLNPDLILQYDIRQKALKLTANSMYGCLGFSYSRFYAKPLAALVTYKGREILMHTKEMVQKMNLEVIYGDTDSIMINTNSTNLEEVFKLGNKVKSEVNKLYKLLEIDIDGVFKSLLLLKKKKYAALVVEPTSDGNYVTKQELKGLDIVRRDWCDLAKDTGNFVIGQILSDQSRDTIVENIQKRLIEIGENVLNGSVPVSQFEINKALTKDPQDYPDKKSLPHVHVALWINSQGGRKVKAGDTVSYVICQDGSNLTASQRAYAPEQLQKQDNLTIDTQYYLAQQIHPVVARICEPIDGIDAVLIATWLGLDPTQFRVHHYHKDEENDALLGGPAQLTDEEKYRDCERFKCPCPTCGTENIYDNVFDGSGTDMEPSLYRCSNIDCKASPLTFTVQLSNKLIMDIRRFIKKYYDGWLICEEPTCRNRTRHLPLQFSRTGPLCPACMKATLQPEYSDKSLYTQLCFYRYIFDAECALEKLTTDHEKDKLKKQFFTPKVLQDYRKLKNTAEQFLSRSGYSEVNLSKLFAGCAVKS
# Summary of the method: (§3)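 Activated calf thymus DNA served as template for each polymerase, in 50 mM Tris-HCl pH 8.0, 60 mM KCl, 5 mM MgCl2 and 4 mM DTT with 2 μM each of dCTP, dATP and dGTP plus 2.5 μCi 3H-dTTP. Test NTP was at 100 μM. DNA products were precipitated with 20% TCA and counted by microplate scintillation. Results are reported as percent inhibition with standard deviation.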
# DNA polymerase beta = DNA polymerase beta (Homo sapiens, UniProt P06746); assay: Inhibition of human DNA polymerase beta at 100 uM using calf DNA as substrate by microbeta scintillation counting method relative to control; settings: human DNA polymerase beta enzyme, probe calf DNA; summary of the method: as §3
# DNA polymerase gamma = assay: Inhibition of human DNA polymerase gamma at 100 uM using calf DNA as substrate by microbeta scintillation counting method relative to control; settings: human DNA polymerase gamma enzyme, probe calf DNA; summary of the method: as §3
# [12] = Inhibition of RNA polymerase 2 in human HeLa cell nuclear extract assessed as reduction in RNA transcription by polyacrylamide gel electrophoresis method; assay type: cell-based
# Summary of the method: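 In vitro transcription used HeLa cell nuclear extract. RNA products were resolved on 6% TBE-urea polyacrylamide gels.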
# Homo sapiens = species: Homo sapiens; assay: Substrate activity at human mitochondrial RNA polymerase assessed as nucleotide incorporation into RNA at 100 uM using [33P]-labeled 5'-UUUUGCCGCGCC-3' and 3'-CGGCGCGGCACGTAAGGG-5' RNA/DNA primer/template by polyacrylamide gel electrophoresis method
# Summary of the method: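 Single-turnover conditions: 100 nM 33P-labelled RNA/DNA primer/template with 320 nM human mitochondrial RNA polymerase in excess. Each NTP was tested at 100 μM. ATP, UTP and CTP gauged misincorporation opposite the templating CMP. Products were run on 22.5% TBE-urea sequencing gels and bands quantified by phosphorimager.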
# [13] = Prodrug activation in human hepatocytes assessed as nucleoside monophosphate metabolite formation per million cells incubated for 24 hrs; assay type: ADME, cell-based, Hepatocyte
# Summary of the method: (§4)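 Primary human hepatocytes (1.5-2 million cells/well) acclimated overnight at 37 °C, 5% CO2, then incubated 24 h with 50 μM extracellular compound. Cells washed with cold 0.9% NaCl and lysed in 70/30 methanol/water. Extract dried and reconstituted, then analysed by LC-MS/MS with an internal standard; reported as pmol per million cells.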
# [14] = Prodrug activation in human hepatocytes assessed as [[(2S,3S,4R,5R)-5-(2-amino-6-oxo-1H-purin-9-yl)-2,4-difluoro-3-hydroxy-4-methyl-tetrahydrofuran-2-yl]methoxy-hydroxy-phosphoryl]phosphono hydrogen phosphate metabolite formation per million cells at 50 uM incubated for 24 hrs by LC-MS/MS analysis; assay type: ADME, cell-based, Hepatocyte; summary of the method: as §4
# [15] = Prodrug activation in Beagle dog assessed as [[(2S,3S,4R,5R)-5-(2-amino-6-oxo-1H-purin-9-yl)-2,4-difluoro-3-hydroxy-4-methyl-tetrahydrofuran-2-yl]methoxy-hydroxy-phosphoryl]phosphono hydrogen phosphate metabolite formation in liver at 9.69 mg/kg, po measured at 4 hrs post dose by LC-MS/MS analysis; assay type: ADME, organism-based, Canis lupus familiaris; settings: in vivo
# Summary of the method: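 Male non-naïve beagle dogs (n=2 per time point), fasted overnight, single oral dose of 9.69 mg/kg (5 mg/kg parent nucleoside equivalent) as a solution in 40% PEG400 in water. Animals anesthetized with pentobarbital before liver collection. Liver NTP measured by negative-ion LC-MS/MS against standards spiked into blank liver homogenate.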
SMILES,pEC50 (Hepatitis C virus),CC50 at 72 h [1],selectivity ratio [2],CC50 at 192 h [3],CC50 at 192 h [4],CC50 at 192 h [5],CC50 at 192 h [6],CC50 at 192 h [7],CC50 at 192 h [8],pIC50 [9],inhibition [10],inhibition [11],inhibition at 100 µM (DNA polymerase alpha),inhibition at 100 µM (DNA polymerase beta),inhibition at 100 µM (DNA polymerase gamma),pIC50 [12],Activity (Homo sapiens),Drug metabolism [13],Drug metabolism [14],Drug metabolism [15]
CCOc1nc(N)nc2c1ncn2[C@@H]1O[C@H](COP(=O)(N[C@@H](C)C(=O)OCC(C)(C)C)Oc2cccc3ccccc23)[C@@H](O)[C@@]1(C)O (some centres undefined),6.46,16400 nM,47.1,350 nM,1500 nM,7800 nM,13400 nM,170 nM,960 nM,,,,,,,,,,,
C[C@]1(F)[C@H](n2cnc3c(=O)[nH]c(N)nc32)O[C@](F)(COP(=O)(O)OP(=O)(O)OP(=O)(O)O)[C@H]1O,,,,,,,,,,6.80,inactive,Active,73.2%,16.3%,29.8%,< 4.00,inactive,,,
CCOc1nc(N)nc2c1ncn2[C@@H]1O[C@](F)(CO[P@](=O)(N[C@@H](C)C(=O)OC(C)C)Oc2ccccc2)[C@@H](O)[C@@]1(C)F,7.24,> 100000 nM,> 1700,,,,,,,,,,,,,,,67.1 pmol,174 pmol,6.33 µM
CCOc1nc(N)nc2c1ncn2[C@@H]1O[C@](F)(CO[P@@](=O)(N[C@@H](C)C(=O)OC(C)C)Oc2ccccc2)[C@@H](O)[C@@]1(C)F,8.30,> 100000 nM,> 20000,,,,,,,,,,,,,,,105 pmol,321 pmol,22.3 µM
